KCNK9 block = blocks the human KCNK9 two-pore domain potassium channel | HEK293 KCNK9, FluxOR thallium flux fluorescence; hits give low values | 310,000 tested, 1.2% active | Q9NPC2 | AID 488922 | B-score at 10 µM;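 active = ratio B-score over 3 SD below the library mean, with starting fluorescence within 5 SD of its mean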;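 note: negative B-score means less thallium flux so channel inhibition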
Target sequence (Q9NPC2 whole entry, looked up, the tested form may be a part): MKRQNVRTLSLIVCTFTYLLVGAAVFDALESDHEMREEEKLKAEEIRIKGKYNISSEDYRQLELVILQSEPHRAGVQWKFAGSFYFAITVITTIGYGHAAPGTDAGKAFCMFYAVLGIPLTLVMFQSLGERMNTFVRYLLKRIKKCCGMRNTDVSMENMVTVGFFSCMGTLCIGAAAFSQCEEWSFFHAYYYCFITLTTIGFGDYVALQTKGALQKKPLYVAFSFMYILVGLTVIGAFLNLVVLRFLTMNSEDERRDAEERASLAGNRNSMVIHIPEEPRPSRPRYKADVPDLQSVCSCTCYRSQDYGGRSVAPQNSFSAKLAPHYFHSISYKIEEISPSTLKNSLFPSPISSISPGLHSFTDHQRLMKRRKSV
Kir21 inh = blocks the mouse Kir2.1 inward-rectifier potassium channel; HEK293-Kir2.1, FluxOR thallium flux fluorescence; hits give low values; B-score at 10 µM; 310,000 tested, 0.85% active;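 active = fluorescence ratio B-score at or below minus 3 SD of library scores, with starting-brightness B-score within 2 SD, cut at about -4.2 in these data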;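 note: channel flux triggered by added potassium and thallium sulfate stimulus; B-score of peak minus minimum fluorescence over baseline after thallium stimulus; more negative B-score means stronger Kir2.1 block with less thallium influx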
KCNK3 block = human KCNK3 channel inhibition, primary screen. 340,000 tested, 0.84% active. CHO-KCNK3 thallium flux, FluxOR fluorescence; hits give low values. AID 602410. O14649. B-score at 10 µM;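 active = B-score under library mean minus 4 SD, starting fluorescence ratio at most library mean plus 5 SD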;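 note: more negative B-score means stronger inhibition of thallium flux through KCNK3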
hERG protect = shields human hERG channel from block by proarrhythmic agents | CHO-hERG, FluxOR thallium flux, dofetilide IC70 present | AID 1511 | activation (rescue from dofetilide block), less the hit threshold, % at 10 µM | 310,000 tested, 0.51% active | Q12809;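 active = activation above the mean of controls blocked by dofetilide plus 5 SD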;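 note: thallium influx through hERG after potassium depolarization seen as dye fluorescence rise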
KCNQ1 pot = human KCNQ1 channel potentiation or activation | P51787 | CHO-K1 KCNQ1, thallium flux FluxOR fluorescence; hits give high values | B-score at 10 µM | 310,000 tested, 0.35% active;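 active = fluorescence ratio B-score, a plate-corrected score, at least three library SD, with initial intensity B-score within 5 SD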
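System: CHO-K1 cells stably expressing KCNQ1 / Medium: assay buffer for compound exposure, DMSO matched across wells / Reagent: thallium- and potassium-containing depolarizing buffer / Compound: one concentration, matched DMSO / Incubation: 20 min compound pretreatment at room temperature / Measured by: kinetic FluxOR fluorescence, 10 s baseline plus 110 s post-stimulus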
KCNQ1 inh = inhibitors of human KCNQ1 potassium channel; P51787; B-score at 10 µM; 310,000 tested, 1.3% active; CHO-K1 KCNQ1, FluxOR thallium flux fluorescence; hits give high values;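 active = compounds whose thallium flux B-score, printed positive for inhibition, exceeds three library SD while starting fluorescence stays within three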;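 note: channel opened by potassium depolarization with thallium stimulus after 20 min compound exposure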
The depositor's hits bear a star; i = inactive; . = no result given. Hits are enriched below; roughly 3.7% of the tested compounds scored in any of these assays.

SMILES	KCNK9 block	Kir21 inh	KCNK3 block	hERG protect	KCNQ1 pot	KCNQ1 inh
CCOC(=O)[C@@H]1[C@H]2COc3ccc(Br)cc3[C@H]2N2C(=O)N(c3ccc(C(F)(F)F)cc3)C(=O)[C@]12C	.	.	i	.	.	.
CC(NS(=O)(=O)c1ccc(Br)cc1)C(=O)NCCc1ccccc1 (centres undefined)	i	-1.2	i	-8	i	i
Cc1noc(C)c1COC(=O)c1ccccc1Oc1ccccc1	i	-5.1*	i	-11	i	i
Cc1cccc(C2Nc3ccccc3C(=O)N2CCc2ccccc2)n1 (centres undefined)	i	-2.3	i	-3	i	i
Cc1ccc(OCCN2C(=O)OC(C)(C)C2(C)O)cc1 (centres undefined)	i	0.65	i	-13	i	i
C=CCn1c(=S)[nH]c2ccccc2c1=O	.	.	i	.	.	.
Cc1[nH]c2ccccc2c1SCC(=O)N1CCCc2ccccc21	i	-7.8*	i	-24	i	6*
CC(=O)c1ccc(-c2cccc(-c3nc4ccccn4c3NC3CCCCC3)c2)cc1	-7.7*	0	i	-6	i	i
O=C(c1ccccc1)c1cc([N+](=O)[O-])ccc1N1CCOCC1	i	-1.3	i	-5	i	i
COc1ccc(S[C@@H](CCN2CC[C@H](C)CCC2=O)c2ccccc2)cc1	.	.	i	.	.	.
COc1ccc(C[C@H]2CN3C(=NC[C@@H]3C(C)C)N2C[C@H](C)NC(=O)c2ccc(C)c(Br)c2)cc1	i	-7.9*	i	-20	i	i
COc1ccc(C)cc1NC(=S)NNC(=O)c1c(Br)cnn1C	i	1.7	i	7.0*	i	i
O=C(Nc1cccc(Cl)c1)Nc1cccc(C(=O)O)c1	i	-0.84	i	-10	i	i
N=c1c2c(-c3ccccc3)c(-c3ccccc3)n(Cc3ccco3)c2ncn1CCCn1ccnc1	i	-7.7*	i	-16	i	i
COc1ccc(Nc2nc(N3CCN(S(C)(=O)=O)CC3)nc3ccccc23)c(OC)c1	i	0.03	i	-7	i	i
CC(C)NCC(O)COc1cccc2ccccc12 (centres undefined)	i	-0.47	i	-6	i	i
CCCCOC(=S)NC(=O)c1sc2ccccc2c1Cl	i	0.56	i	31*	53*	i
OCC1(Cc2cccc(Cl)c2)CCCN(Cc2ccc(F)c(F)c2)C1 (centres undefined)	i	-0.82	i	-13	i	i
CC1CCCCC1n1c(=S)[nH]c2ccccc2c1=O (centres undefined)	i	0.02	i	1	19*	i
O=C1NC(=Nc2ccccc2)S/C1=C\c1ccccc1	i	0.18	i	-4	i	i
Cn1ncc(N=Cc2c(O)ccc3ccccc23)c1C(=O)Nc1cccc(Cl)c1	-7.4*	0.07	i	-9	i	i
O=C(CCNc1ccc(F)cc1)c1cccc([N+](=O)[O-])c1	i	-1.3	i	-18	i	6*
O=C(NC(=S)Nc1ccccc1)c1cccs1	i	-0.02	i	10*	11*	i
Cc1c(C(=O)NCc2ccccc2)oc2ccc(S(=O)(=O)N3CCC4(CC3)OCCO4)cc12	i	-0.06	i	-4	i	i
CCOC(=O)C1=C(CC)Nc2ccccc2N=C1NC(=O)c1cc(C)on1	.	.	i	.	.	.
SMILES	KCNK9 block	Kir21 inh	KCNK3 block	hERG protect	KCNQ1 pot	KCNQ1 inh
C=CCNc1nnc(SCC(=O)N2CCC(C(N)=O)CC2)s1	i	2.8	i	-4	9*	i
O=[N+]([O-])c1cc(S(=O)(=O)Nc2ccccc2)ccc1NCc1ccccc1	-6.6*	1.5	i	-4	i	i
O=C(N/N=C/c1coc2ccccc2c1=O)c1cccc([N+](=O)[O-])c1	i	-1.2	i	-8	i	7*
O=c1c2ccccc2[nH]c(=S)n1CCc1ccccc1	i	1.1	i	20*	17*	i
CSC(=S)N/N=C/c1ccccc1	i	-1.2	i	11*	35*	i
c1ccc(-c2csc3nnc(SCc4ccc5c(c4)OCO5)n23)cc1	i	-4.3*	i	-2	i	i
N#CC1CCCc2c1[nH]c1ccc([N+](=O)[O-])cc21 (centres undefined)	i	0.96	i	-4	i	i
CC(Oc1ccc2ccc(=O)oc2c1)C(=O)NC1CCN(Cc2ccccc2)CC1 (centres undefined)	i	-0.39	i	-6	i	i
c1ccc(-c2nnsc2-c2ncc[nH]2)cc1	i	-1.2	i	4.7*	i	i
Cc1ccc(S(=O)(=O)n2c(C)nc3ccccc32)cc1	i	-1.4	i	-1	i	i
Cc1ccc(S(=O)(=O)NCc2ccccc2)cc1C(=O)NCC(C)(C)N1CCOCC1	i	0.39	i	-19	i	i
Cc1cccc(-c2noc(CCC(=O)N3CCN(c4cc(C)ccc4C)CC3)n2)c1	.	.	-9.8*	.	.	.
O=C(c1cc(F)ccc1F)C1CCCN(C(=O)c2cccs2)C1 (centres undefined)	i	-1.4	i	-3	i	i
Cc1c(C)n(Cc2ccccc2)c2ccc(C(=O)NCCN3CCOCC3)cc12	i	-1.6	i	-11	i	i
O=C(Cc1ccc(Cl)cc1)NC(=S)Nc1ccccc1N1CCOCC1	.	.	i	.	.	.
CSc1cccc(Nc2ccc(S(=O)(=O)N3CCOCC3)cc2[N+](=O)[O-])c1	.	.	i	.	.	.
CCC1CCCCN1CCCNC(=O)c1c(O)nc2ccccn2c1=O (centres undefined)	i	-0.21	i	-9	i	i
N#Cc1cc(C(=O)c2cc(F)ccc2O)cn(-c2nccs2)c1=O	i	-7.4	i	-13	i	8*
O=C(c1cc([N+](=O)[O-])ccc1Cl)N1CCN(c2ccccc2)CC1	i	2	i	-4	i	i
COc1ccc(-c2csc(Nc3ncccc3C)n2)cc1OC	i	-1.1	i	-3	i	i
N#CCCN1CCN(C(=S)c2ccc(-c3cc(Cl)ccc3Cl)o2)CC1	-7.8*	1.2	i	-4	i	i
CC1=C(C#N)CCC(=O)N1Cc1ccc(C)cc1	i	0.15	i	-9	i	i
CCN1CCN(CCNC(=O)c2ccc3c(c2)N(Cc2ccc(F)cc2)C(=O)/C(=C/c2ccccc2)S3)CC1	i	0.88	i	-28	i	10*
CCOc1cc(C(=O)N[C@@H](C)C(=O)N2CCC3(CC2)NCCc2[nH]cnc23)cc(OCC)c1OCC	i	-0.9	i	-9	i	i

Assay outcomes deposited in PubChem by Johns Hopkins Ion Channel Center.
